Sampled rows, rich in hits. Any-hit rate of the full collection: about 3.1%.
Cneo AK release = Cryptococcus neoformans lysis via adenylate kinase release. C. neoformans lysis, adenylate kinase release luminescence, 4 h; normalised: neutral wells 0, clomiphene wells 100. lysis activity, % at 15 µM. 0.2% of 360,000 active;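 active means mean lysis activity across replicates of at least 80%, whatever share of replicates individually reach that level; inactive means mean lysis activity below 80%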
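Material – Cryptococcus neoformans yeast cells · Quantity – 5 × 10^6 yeast cells/mL · Buffer or medium – YPD medium · Compound – single dose · Timing – 4 h static compound exposure, 37 °C, read 1 h post-reagent · Signal – adenylate kinase release luminescence · Read-out basis – lysis from increased AK signal · Benchmarks – Clomiphene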
INS-1E GSIS act = GLuc luminescence reporter in INS-1E cells, primary screen for activators of glucose-dependent secretion of insulin; INS-1E GLuc reporter insulin secretion, 2-3 h; activation, % at 16.6 µM; 0.61% of 370,000 active;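 active means lowest replicate activation of at least 40%, so every replicate reaches that level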;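 further: 0% = median of neutral control wells and 100% = median of IBMX positive control wells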
miR122 inh = blocks miR-122 activity in Huh7 sensor cells | Huh7 miR-122 Renilla luciferase sensor, 48 h; neutral wells = 0, positive control = 100 | activation (reporter increase), % at 12.5 µM | 0.3% of 340,000 active | AID 602342;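 active means mean replicate activation score at least 90 and every replicate individually at or above 90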;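 further: higher luciferase means less miR-122 activity so hits act as miR-122 inhibitors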
F508del corr = CFTR F508del correction in bronchial cells. AID 720511. CFBE cells, YFP halide quenching; stimulated with forskolin plus potentiator P3; % fluorescence drop versus neutral controls. activity (quench increase), % at 7.58 µM. 0.36% of 350,000 active;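 active means mean added fluorescence quench of at least 8% versus neutral control, with both replicates also reaching 8%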;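 further: cells transiently co-express mutant CFTR-F508del with the halide-sensitive YFP; corrector assay measuring rescue of mutant channel to the surface after 24 h compound exposure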
Env fusion inh = inhibitors of HIV Env-mediated cell fusion; HeLa-JRFL Env/CEM21 cell fusion, luciferase; 1.1% of 360,000 active; inhibition, % at 12.3 µM;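 active means mean replicate inhibition score of at least 50 and every replicate individually at or above 50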;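 further: 0% = plate neutral controls and 100% = maraviroc near 300 nM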
rRNA inh HTS = selective bacterial rRNA inhibition in E. coli; E. coli WT GFP vs humanized-ribosome RFP mutants, fluorescence, 24 h; hits give low values; DMSO median 0, no signal -100; GFP signal change (wild-type ribosome), % (no concentration beside the values); 1.6% of 350,000 active;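 active means significant combined selectivity score with lowered wild-type GFP, culture density cut under 30%, mutant RFP and density less affected; inactive means any of these conditions unmet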
* marks the source's active call; other numbers are inactive results; i = inactive; x = no result shown; [ ] = dose if it differs, or a comment.

SMILES	Cneo AK release	INS-1E GSIS act	miR122 inh	F508del corr	Env fusion inh	rRNA inh HTS
O=C(O)CCC(=O)NCc1c(Cl)cccc1Sc1ccc(Cl)cc1	3	-9	-2	x	-8	-25*
C[C@H](CO)N1C[C@H](C)[C@H](CN(C)C(=O)Nc2cccc3ccccc23)Oc2ccc(NC(=O)Nc3ccccc3)cc2C1=O	101*	-11	9[16.7 µM]	1	-11[16.7 µM]	3
C/C=C/c1cnc2c(c1)C(=O)N([C@H](C)CO)C[C@H](C)[C@H](CN(C)C(=O)Cc1ccccn1)O2	-7	32	x	-2	-22[16.7 µM]	4
COc1ccc(S(=O)(=O)Nc2ccc3c(c2)C(=O)N([C@H](C)CO)C[C@@H](C)[C@@H](CN(C)C(=O)Nc2ccccc2)O3)cc1	83*	-2	-2[16.7 µM]	-2	-4[16.7 µM]	0
Cc1cc(C)c(S(=O)(=O)N2CCCCC2)cc1N(C)S(=O)(=O)c1ccc(Cl)cc1	0	x	0	x	95*	x
O=C(NCc1ccccc1)C1Cc2c(-c3ccc(Cl)cc3)ccnc2O1 (centres undefined)	5	-22	15	9.2*	-19	-9
CCOc1ccc(Nc2oc(-c3cccc(Cl)c3)nc2C#N)cc1	x	106*	-10	x	-16	x
COc1ccccc1[C@@H]1C(c2ccc(F)cc2)=NN(c2ccccc2)[C@H]1C(=O)N1CCOC1=O	1	x	3	3	82*	6
CC(C)c1[nH]nc2c1C(c1ccc(F)cc1)NC2=O (centres undefined)	x	25	x	-1	-9	30
CC12CCC(/C(=C/NNc3ccc([N+](=O)[O-])cc3[N+](=O)[O-])C1=O)C2(C)C (centres undefined)	-1	-30	-5	-4	51	-23*
CN1CCN(CCC(=O)N2c3ccccc3Sc3ccc(Cl)cc32)CC1	3	5	6	x	-29	-5
CCN(CC(=O)NCc1cccs1)C(=O)c1cccc(S(=O)(=O)Nc2ccc(C)cc2)c1	1	-12	80	1	x	4
CCN(C[C@H]1N[C@@](CC)(C(=O)OC)[C@H]2C(=O)N(C)C(=O)[C@@H]12)C(=O)Nc1ccc(C(F)(F)F)cc1	-2	x	1	0	-27	-24*
Nc1nc2cc3c(cc2cc1C(=O)NCCc1c[nH]c2ccccc12)OCO3	x	-10	x	1	21	-25*
CCCc1cc(C(=O)Nc2cccc3ccccc23)n(C)n1	0	-8	5	0	1	-30*
C[C@H](O)C#Cc1ccc2c(c1)O[C@H](CN(C)Cc1ccncc1)[C@H](C)CN([C@H](C)CO)S2(=O)=O	95*	3	22[16.7 µM]	-3	-47[16.7 µM]	-3
C[C@H]1CN([C@@H](C)CO)S(=O)(=O)c2ccc(-c3ccc(C#N)cc3)cc2O[C@@H]1CN(C)Cc1ccccn1	-1	-7	x	12*	-276[16.7 µM]	-20
O=C(C[C@@H]1C[C@H]2c3cc(NC(=O)C4CCC4)ccc3O[C@H]2[C@H](CO)O1)NCc1ccc2c(c1)OCO2	0	3	-2[16.7 µM]	1	6[16.7 µM]	-1
OC[C@H]1[C@H](c2ccc(-c3ccccc3)cc2)[C@H]2CN(CCC(F)(F)F)CCCCN21	2	-26	1[16.7 µM]	1	x	-7
Cc1[nH]n(-c2ccccc2)c(=O)c1C(C[N+](=O)[O-])c1ccc(Br)cc1 (centres undefined)	x	x	-3	x	x	x
C[C@H]1CN([C@@H](C)CO)C(=O)c2cc(NC(=O)Nc3ccc4c(c3)OCO4)ccc2O[C@H]1CN(C)S(C)(=O)=O	8	-2	-5[16.7 µM]	-2	x	2
CC(C)CCNC(=O)c1cccc(S(=O)(=O)N2CCc3ccccc32)c1	0	x	22	x	0	x
CCCCN(C)C(=O)c1oc2ccc(S(=O)(=O)N3CCCCCC3)cc2c1C	1	-31	-2	x	61*	x
CC(=O)[C@@]1(O)CC[C@H]2[C@@H]3CCC4=CC(=O)CC[C@]4(C)[C@H]3[C@@H](O)C[C@@]21C	0	x	-5	5	i	x
COc1ccccc1CN(Cc1nc2ccccc2c(=O)[nH]1)S(=O)(=O)c1ccc2ccccc2c1	x	1	x	x	98*	x

Compound activity deposited in PubChem by Broad Institute.
